The source made the active and inactive calls.
Key:
Rattus norvegicus [1] = experiment: Neurobiological activity in ip dosed Sprague-Dawley rat assessed as increase in number of rat choosing drug associated lever treated 15 mins prior to test by drug discrimination test; format: functional
Rattus norvegicus [2] = experiment: Neurobiological activity in Sprague-Dawley rat assessed as increase in number of rat choosing drug associated lever at 0.75 mg/kg, ip treated 15 mins prior to test by drug discrimination test relative to control; format: functional
How it was run: (§1)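 Male Sprague-Dawley rats (n = 13, 300–325 g) held at 80–90% free-feeding weight by water restriction. Trained to discriminate WAY163909 0.75 mg/kg ip from saline, 1 mL/kg, 15 min pretreatment. Two-lever, water-reinforced, FR20, 15 min sessions. Criterion ≥80% correct responding for 10 sessions. Test doses given ip 15 min pretest. Read-out: percentage of rats choosing the drug lever.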

Rattus norvegicus [3] = experiment: Neurobiological activity in Sprague-Dawley rat assessed as increase in number of rat choosing drug associated lever at 1 mg/kg, ip treated 15 mins prior to test by drug discrimination test relative to control; format: functional; how it was run: as §1
Rattus norvegicus [4] = experiment: Neurobiological activity in Sprague-Dawley rat assessed as increase in number of rat choosing drug associated lever at 0.25 to 0.625 mg/kg, ip treated 15 mins prior to test by drug discrimination test; format: functional, organism-based
How it was run: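 Male Sprague-Dawley rats (n=13), water-restricted to 80-90% free-feeding weight, trained in a two-lever water-reinforced task (FR 20) to discriminate 0.75 mg/kg WAY163909 ip from saline (1 mL/kg). Test drug given ip 15 min before the 15-min session. Read-out is the percentage of rats choosing the drug lever. ED50 is taken from log-probit analysis.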

Rattus norvegicus [5] = experiment: Neurobiological activity in Sprague-Dawley rat assessed as increase in number of rat choosing drug associated lever at 0.5 mg/kg, ip treated 15 mins prior to test by drug discrimination test relative to control; format: functional; how it was run: as §1
Rattus norvegicus [6] = experiment: Neurobiological activity in Sprague-Dawley rat assessed as increase in number of rat choosing drug associated lever at 0.625 mg/kg, ip treated 15 mins prior to test by drug discrimination test relative to control; format: functional; how it was run: as §1
[7] = molecular target: T1, 5-hydroxytryptamine receptor 2C (Homo sapiens) (UniProt P28335); experiment: Positive allosteric modulation of human 5HT2CR expressed in CHO cells assessed as increase in 5-HT induced intracellular calcium release at 1 nM preincubated for 15 mins followed by 5-HT addition and measured at 1 secs interval for 360 secs by calcium 4 dye based FLIPR assay relative to 5-HT; format: functional, cell-based
T1 sequence (whole entry): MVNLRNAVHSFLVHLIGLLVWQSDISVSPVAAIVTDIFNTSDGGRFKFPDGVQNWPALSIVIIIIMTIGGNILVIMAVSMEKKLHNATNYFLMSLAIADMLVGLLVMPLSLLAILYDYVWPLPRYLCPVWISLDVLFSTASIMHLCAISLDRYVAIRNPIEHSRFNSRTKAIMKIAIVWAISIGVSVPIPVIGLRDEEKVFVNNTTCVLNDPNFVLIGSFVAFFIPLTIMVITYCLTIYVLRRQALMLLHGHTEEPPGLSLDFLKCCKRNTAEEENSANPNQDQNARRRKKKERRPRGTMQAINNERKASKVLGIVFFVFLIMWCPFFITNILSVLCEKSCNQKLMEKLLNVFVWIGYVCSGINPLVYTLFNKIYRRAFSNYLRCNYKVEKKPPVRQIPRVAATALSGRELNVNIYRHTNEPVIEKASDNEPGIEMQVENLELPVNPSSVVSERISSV
How it was run: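 CHO cells stably expressing human unedited (INI) 5-HT2C receptor, serum-starved 3 h, then loaded 60 min at 37 °C with Calcium 4 dye and 2.5 mM probenecid in HBSS (pH 7.4). Compound added 15 min before 5-HT (10 pM–10 μM). FLIPR read every 1 s for 360 s; peak height; Emax by 4-parameter fit, 4–6 biological replicates in triplicate, relative to 5-HT alone.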

[8] = molecular target: T2, 5-hydroxytryptamine receptor 2C (Homo sapiens, UniProt P28335); experiment: Agonist activity at human 5HT2CR expressed in CHO cells assessed as increase in intracellular calcium release at 1 nM incubated for 15 mins measured at 1 secs interval for 120 secs by calcium 4 dye based FLIPR assay relative to 5-HT; format: cell-based; conditions: 0.001 µM
T2 sequence (P28335 whole entry): T1 sequence (whole entry)
How it was run: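 h5-HT2CR (unedited INI isoform) stably expressed in CHO cells; cells plated ~24 h, serum-free medium 3 h, then Calcium 4 dye with 2.5 mM probenecid in Ca/Mg-free HBSS pH 7.4 for 60 min at 37°C plus 15 min at room temperature. Compound given alone, read for 15 min before 5-HT. Peak fluorescence is expressed relative to the 5-HT Emax. 4-6 biological replicates, each in triplicate.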

5-HT2A receptor = 5-HT2A receptor (Homo sapiens, UniProt P28223); experiment: Positive allosteric modulation of human 5HT2AR expressed in CHO cells assessed as increase in 5-HT induced intracellular calcium release at 1 nM preincubated for 15 mins followed by 5-HT addition and measured at 1 secs interval for 360 secs by calcium 4 dye based FLIPR assay relative to 5-HT; format: cell-based; conditions: CHO cells expressing human 5HT2AR
How it was run: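 CHO cells stably expressing human 5-HT2AR, serum-starved 3 h, then loaded with Calcium 4 dye plus 2.5 mM probenecid in HBSS (no Ca/Mg, pH 7.4) for 60 min at 37°C and 15 min at room temperature. Test compound added 15 min before 5-HT (10 pM-10 μM). FLIPR fluorescence read every 1 s for 360 s after 5-HT. Emax from 4-parameter fit, normalized to 5-HT maximum.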

5-HT2A receptor, sequence (P28223 whole entry): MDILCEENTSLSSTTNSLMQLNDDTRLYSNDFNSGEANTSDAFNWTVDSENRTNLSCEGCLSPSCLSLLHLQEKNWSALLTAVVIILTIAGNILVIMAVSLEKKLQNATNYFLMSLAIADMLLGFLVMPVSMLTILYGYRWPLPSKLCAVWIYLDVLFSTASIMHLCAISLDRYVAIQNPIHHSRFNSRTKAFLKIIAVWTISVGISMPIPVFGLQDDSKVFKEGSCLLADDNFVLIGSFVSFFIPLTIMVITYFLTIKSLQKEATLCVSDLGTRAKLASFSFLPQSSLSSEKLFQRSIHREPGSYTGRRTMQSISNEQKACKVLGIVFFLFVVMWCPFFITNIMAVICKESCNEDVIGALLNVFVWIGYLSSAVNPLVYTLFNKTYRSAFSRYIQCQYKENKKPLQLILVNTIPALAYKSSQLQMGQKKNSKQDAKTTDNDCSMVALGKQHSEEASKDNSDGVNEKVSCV

c1cc2c3c(c1)[C@H]1CCC[C@H]1N3CCNC2
ED50 (Rattus norvegicus [1]): 0.51 mg/kg
Activity (Rattus norvegicus [2]): 92%
Activity (Rattus norvegicus [3]): 100%
Activity (Rattus norvegicus [4]): Active
Activity (Rattus norvegicus [5]): 46%
Activity (Rattus norvegicus [6]): 54%

O=C(NC[C@H](O)CO)[C@@H]1C[C@H](CCc2ccccc2)CCN1
Emax [7]: 108%
Activity [8]: Not Active

O=C(NC[C@H](O)CO)[C@@H]1C[C@H](CCC2CCCCC2)CCN1
Emax [7]: 110%
Activity [8]: Not Active

Cc1ccc(CC[C@H]2CCN[C@@H](C(=O)N[C@H](CO)[C@H](O)c3ccccc3)C2)cc1
Emax [7]: 98.9%
Activity [8]: Not Active

O=C(N[C@H](CO)[C@H](O)c1ccccc1)[C@@H]1C[C@H](c2ccccc2)CCN1
Emax [7]: 103%
Activity [8]: Not Active

CC(C)(C)c1ccc(CC[C@H]2CCN[C@@H](C(=O)N[C@H](CO)[C@H](O)c3ccccc3)C2)cc1
Emax [7]: 107%
Activity [8]: Not Active

O=C(N[C@H](CO)[C@H](O)c1ccccc1)[C@@H]1C[C@H](CCc2ccccc2)CCN1
Emax [7]: 110%
Emax at 0.1 h, 0.001 µM (5-HT2A receptor): 104%
Activity [8]: Not Active

O=C(N[C@H](CO)[C@H](O)c1ccccc1)[C@H]1C[C@@H](c2ccccc2)CCN1
Emax [7]: 118%
Emax at 0.1 h, 0.001 µM (5-HT2A receptor): 103%
Activity [8]: Not Active

CC(C)(C)c1ccc(CC[C@@H]2CCN[C@H](C(=O)N[C@H](CO)[C@H](O)c3ccccc3)C2)cc1
Emax [7]: 115%
Activity [8]: Not Active

O=C(N[C@H](CO)[C@H](O)c1ccccc1)[C@H]1C[C@@H](CCc2ccccc2)CCN1
Emax [7]: 109%
Activity [8]: Not Active

Cc1ccc(CC[C@@H]2CCN[C@H](C(=O)N[C@H](CO)[C@H](O)c3ccccc3)C2)cc1
Emax [7]: 99.3%
Activity [8]: Not Active

O=C(NC[C@H](O)CO)[C@@H]1C[C@H](C2CCCCC2)CCN1 (mixture of isomers)
Emax [7]: 118%
Emax at 0.1 h, 0.001 µM (5-HT2A receptor): 97.8%
Activity [8]: Not Active

O=C(NCCCN1CCOCC1)[C@@H]1C[C@H](CCc2ccccc2)CCN1 (racemic)
Emax [7]: 118%
Emax at 0.1 h, 0.001 µM (5-HT2A receptor): 97.9%
Activity [8]: Not Active

O=C(NCCN1CCOCC1)[C@@H]1C[C@H](CCc2ccccc2)CCN1 (racemic)
Emax [7]: 94.2%
Activity [8]: Not Active

O=C(NCCN1CCOCC1)[C@@H]1C[C@H](c2ccccc2)CCN1 (racemic)
Emax [7]: 114%
Activity [8]: Not Active

O=C(NC(CO)CO)[C@@H]1C[C@H](c2ccccc2)CCN1 (racemic)
Emax [7]: 119%
Emax at 0.1 h, 0.001 µM (5-HT2A receptor): 99.3%
Activity [8]: Not Active

O=C(NCCN1CCOCC1)[C@@H]1C[C@H](C2CCCCC2)CCN1 (racemic)
Emax [7]: 121%
Activity [8]: Not Active

O=C(NCCN1CCOCC1)[C@@H]1C[C@H](CCC2CCCCC2)CCN1 (racemic)
Emax [7]: 110%
Activity [8]: Not Active

O=C(NCCCN1CCOCC1)[C@@H]1C[C@H](CCC2CCCCC2)CCN1 (racemic)
Emax [7]: 118%
Emax at 0.1 h, 0.001 µM (5-HT2A receptor): 97.2%
Activity [8]: Not Active

O=C(NC(CO)CO)[C@@H]1C[C@H](C2CCCCC2)CCN1 (racemic)
Emax [7]: 119%
Activity [8]: Not Active

CCCCCCCCCCC[C@@H]1CCN[C@H](C(=O)NCC(O)CO)C1 (relative stereo)
Activity [8]: Not Active

O=C(NC(CO)CO)[C@@H]1C[C@H](CCc2ccccc2)CCN1 (relative stereo)
Emax [7]: 101%
Activity [8]: Not Active

O=C(NC(CO)CO)[C@@H]1C[C@H](CCC2CCCCC2)CCN1 (relative stereo)
Emax [7]: 106%
Activity [8]: Not Active

Reference: ChEMBL document CHEMBL4622923, “Discovery of 4-Phenylpiperidine-2-Carboxamide Analogues as Serotonin 5-HT2C Receptor-Positive Allosteric Modulators with Enhanced Drug-like Properties” (J Med Chem, 2020)
